Among the data in ChEMBL document CHEMBL1155841, “Methyl (11aS)-1,2,3,5,11,11a-hexahydro-3,3-dimethyl-1-oxo-6H-imidazo-[3',4':1,2]pyridin[3,4-b]indol-2-substituted acetates: synthesis and three-dimensional quantitative structure-activity relationship investigation as a class of novel vasodilators” (2008) are Activity values, retold here.

Common to all, as to assay type: functional
Assay [1] is filed under the species Rattus norvegicus. As to the kind of experiment: Vasorelaxation activity against noradrenaline-induced hypertonic contraction in Wistar rat aorta strips at 50 uM. Further details: scale not given: the % may be the effect or the level left. A digest of the protocol: (§1)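 Aortic strips first contracted with 59 µM noradrenaline, then washed out and stabilized for 30 min. After fresh solution, 59 µM NE was re-added, and peak contraction was taken as 100%. Test agent, dissolved in ethanol, was then added, with ethanol alone as vehicle control. Percent relaxation of the NE contraction was recorded as activity, given as mean ± SD, n = 6.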

Assay [2] is filed under the species Rattus norvegicus. Nature of the assay: Vasorelaxation activity against noradrenaline-induced hypertonic contraction in Wistar rat aorta strips. A digest of the protocol:
as §1

The species entered for assay [3] is Rattus norvegicus. Nature of the assay: Vasorelaxation activity against noradrenaline-induced hypertonic contraction in Wistar rat aorta strips at 5 mM. Further details: scale not given: the % may be the effect or the level left. A digest of the protocol: as §1

Take `COC(=O)[C@H](CC(N)=O)N1C(=O)[C@@H]2Cc3c([nH]c4ccccc34)CN2C1(C)C`: the Activity in the assay filed under Rattus norvegicus [1] worked out at 0%.
Turning to `COC(=O)[C@H](Cc1c[nH]c2ccccc12)N1C(=O)[C@@H]2Cc3c([nH]c4ccccc34)CN2C1(C)C`, the Activity entry was “Dose-dependent effect” in the assay filed under Rattus norvegicus [2] and 63.5% in the assay listed under Rattus norvegicus [1].
For `COC(=O)CN1C(=O)[C@@H]2Cc3c([nH]c4ccccc34)CN2C1(C)C`, the Activity in the assay listed under Rattus norvegicus [1] is given as 45.5%.
On the same count and under the same terms, to `COC(=O)[C@H](CCSC)N1C(=O)[C@@H]2Cc3c([nH]c4ccccc34)CN2C1(C)C` belongs 15.1%.
`COC(=O)[C@H](CO)NC(=O)[C@@H]1Cc2c([nH]c3ccccc23)CN1C(=O)OC(C)(C)C`: the Activity in the assay listed under Rattus norvegicus [3] came out at 6.1%.
As for `COC(=O)[C@H](C)NC(=O)[C@@H]1Cc2c([nH]c3ccccc23)CN1C(=O)OC(C)(C)C`, in the assay listed under Rattus norvegicus [3], the Activity was 18.8%.
In the assay listed under Rattus norvegicus [1], `COC(=O)CC[C@@H](C(=O)OC)N1C(=O)[C@@H]2Cc3c([nH]c4ccccc34)CN2C1(C)C` registered an Activity of 9.9%.
The molecule `COC(=O)C[C@H](NC(=O)[C@@H]1Cc2c([nH]c3ccccc23)CN1C(=O)OC(C)(C)C)C(=O)OC` returned an Activity in the assay filed under Rattus norvegicus [3] of 0%.
In the case of `COC(=O)[C@H](C(C)O)N1C(=O)[C@@H]2Cc3c([nH]c4ccccc34)CN2C1(C)C` (some centres undefined), the Activity in the assay listed under Rattus norvegicus [1] is reported as 0%.
As to `CCC(C)[C@H](NC(=O)[C@@H]1Cc2c([nH]c3ccccc23)CN1C(=O)OC(C)(C)C)C(=O)OC` (some centres undefined), the Activity in the assay listed under Rattus norvegicus [3] is 10.9%.
Regarding `COC(=O)[C@H](CO)N1C(=O)[C@@H]2Cc3c([nH]c4ccccc34)CN2C1(C)C`, in the assay listed under Rattus norvegicus [1], the Activity was 16.9%.
For `COC(=O)[C@H](C)N1C(=O)[C@@H]2Cc3c([nH]c4ccccc34)CN2C1(C)C`, the results for the Activity result in the assay filed under Rattus norvegicus [2] and in the assay filed under Rattus norvegicus [1] were “Dose-dependent effect” and 91.8%, respectively.
In turn, `COC(=O)[C@H](Cc1c[nH]cn1)NC(=O)[C@@H]1Cc2c([nH]c3ccccc23)CN1C(=O)OC(C)(C)C` came in with an Activity in the assay filed under Rattus norvegicus [3] of 0%.
In the assay filed under Rattus norvegicus [3], `COC(=O)CC[C@H](NC(=O)[C@@H]1Cc2c([nH]c3ccccc23)CN1C(=O)OC(C)(C)C)C(=O)OC` showed an Activity of 0%.
For `COC(=O)CNC(=O)[C@@H]1Cc2c([nH]c3ccccc23)CN1C(=O)OC(C)(C)C`, the Activity in the assay filed under Rattus norvegicus [3] came to 13.5%.
Turning to `CCC(C)[C@@H](C(=O)OC)N1C(=O)[C@@H]2Cc3c([nH]c4ccccc34)CN2C1(C)C` (some centres undefined), the results for the Activity result in the assay filed under Rattus norvegicus [2] and in the assay listed under Rattus norvegicus [1] were “Dose-dependent effect” and 34%, respectively.
Consider `COC(=O)C[C@@H](C(=O)OC)N1C(=O)[C@@H]2Cc3c([nH]c4ccccc34)CN2C1(C)C`, for which the Activity in the assay filed under Rattus norvegicus [1] came to 6.3%.
In the assay filed under Rattus norvegicus [1], `COC(=O)[C@H](CCCNC(=N)N)N1C(=O)[C@@H]2Cc3c([nH]c4ccccc34)CN2C1(C)C` came in with an Activity of 36.7%.
As for `COC(=O)[C@H](CCSC)NC(=O)[C@@H]1Cc2c([nH]c3ccccc23)CN1C(=O)OC(C)(C)C`, the Activity in the assay filed under Rattus norvegicus [3] turned out to be 6%.
For the molecule `COC(=O)[C@H](CCC(N)=O)N1C(=O)[C@@H]2Cc3c([nH]c4ccccc34)CN2C1(C)C`, the Activity in the assay listed under Rattus norvegicus [1] was 0%.
In turn, `COC(=O)[C@H](Cc1c[nH]cn1)N1C(=O)[C@@H]2Cc3c([nH]c4ccccc34)CN2C1(C)C` displayed an Activity in the assay filed under Rattus norvegicus [1] of 0%.
Take `COC(=O)[C@H](Cc1ccc(O)cc1)N1C(=O)[C@@H]2Cc3c([nH]c4ccccc34)CN2C1(C)C`: the Activity in the assay filed under Rattus norvegicus [1] turned out to be 16.3%.
Take `COC(=O)[C@H](Cc1c[nH]c2ccccc12)NC(=O)[C@@H]1Cc2c([nH]c3ccccc23)CN1C(=O)OC(C)(C)C`: the Activity in the assay listed under Rattus norvegicus [3] turned out to be 15.2%.
Turning to `COC(=O)[C@H](Cc1ccccc1)N1C(=O)[C@@H]2Cc3c([nH]c4ccccc34)CN2C1(C)C`, the Activity in the assay filed under Rattus norvegicus [1] turned out to be 0%.
For the molecule `COC(=O)[C@@H](NC(=O)[C@@H]1Cc2c([nH]c3ccccc23)CN1C(=O)OC(C)(C)C)C(C)O` (some centres undefined), the Activity in the assay filed under Rattus norvegicus [3] is 0%.
`COC(=O)[C@H](CC(C)C)N1C(=O)[C@@H]2Cc3c([nH]c4ccccc34)CN2C1(C)C`: in the assay filed under Rattus norvegicus [1], the Activity came to 15.7%.
In the assay listed under Rattus norvegicus [3], `COC(=O)[C@@H](NC(=O)[C@@H]1Cc2c([nH]c3ccccc23)CN1C(=O)OC(C)(C)C)C(C)C` came in with an Activity of 8.9%.
`CC(=O)OCC[N+](C)(C)C` [ACETYLCHOLINE] registered an Activity in the assay listed under Rattus norvegicus [1] of 42.3%.
`COC(=O)[C@H](CCCNC(=N)N)NC(=O)[C@@H]1Cc2c([nH]c3ccccc23)CN1C(=O)OC(C)(C)C` registered an Activity in the assay listed under Rattus norvegicus [3] of 11.3%.
As for `COC(=O)[C@H](CC(C)C)NC(=O)[C@@H]1Cc2c([nH]c3ccccc23)CN1C(=O)OC(C)(C)C`, the Activity in the assay listed under Rattus norvegicus [3] is 7.8%.
For the molecule `COC(=O)[C@H](C(C)C)N1C(=O)[C@@H]2Cc3c([nH]c4ccccc34)CN2C1(C)C`, in the assay listed under Rattus norvegicus [1], the Activity worked out at 24.2%.
Molecule `CN1CC(=O)N2[C@H](c3ccc4c(c3)OCO4)c3[nH]c4ccccc4c3C[C@@H]2C1=O` [TADALAFIL] yielded an Activity in the assay filed under Rattus norvegicus [3] of 89.9%.
`COC(=O)[C@H](Cc1ccccc1)NC(=O)[C@@H]1Cc2c([nH]c3ccccc23)CN1C(=O)OC(C)(C)C` yielded an Activity in the assay filed under Rattus norvegicus [3] of 0%.
Molecule `COC(=O)[C@H](Cc1ccc(O)cc1)NC(=O)[C@@H]1Cc2c([nH]c3ccccc23)CN1C(=O)OC(C)(C)C` registered an Activity in the assay filed under Rattus norvegicus [3] of 7.4%.
On to `COC(=O)[C@H](CCC(N)=O)NC(=O)[C@@H]1Cc2c([nH]c3ccccc23)CN1C(=O)OC(C)(C)C`, for which the Activity in the assay filed under Rattus norvegicus [3] was found to be 0%.
In turn, `COC(=O)[C@H](CC(N)=O)NC(=O)[C@@H]1Cc2c([nH]c3ccccc23)CN1C(=O)OC(C)(C)C` gave an Activity in the assay listed under Rattus norvegicus [3] of 0%.
